Measured values reported in ChEMBL document CHEMBL5096186, “Design, Synthesis, and Biological Evaluation of Novel Pyrimido[4,5-b]indole Derivatives Against Gram-Negative Multidrug-Resistant Pathogens” (J Med Chem, 2021).
≈ marks a conversion by molar mass, not a printed value.

Tests used:
[1] = target: hERG (KCNH2) potassium channel (Homo sapiens, UniProt Q12809); assay: Inhibition of hERG potassium channel assessed as maximum inhibition rate at 40 uM at -80 mV holding potential incubated for 120 seconds by whole cell-automated voltage clamp analysis assay relative to control; type: toxicity; details: time 120 sec
hERG (KCNH2) potassium channel, sequence (Q12809 whole entry): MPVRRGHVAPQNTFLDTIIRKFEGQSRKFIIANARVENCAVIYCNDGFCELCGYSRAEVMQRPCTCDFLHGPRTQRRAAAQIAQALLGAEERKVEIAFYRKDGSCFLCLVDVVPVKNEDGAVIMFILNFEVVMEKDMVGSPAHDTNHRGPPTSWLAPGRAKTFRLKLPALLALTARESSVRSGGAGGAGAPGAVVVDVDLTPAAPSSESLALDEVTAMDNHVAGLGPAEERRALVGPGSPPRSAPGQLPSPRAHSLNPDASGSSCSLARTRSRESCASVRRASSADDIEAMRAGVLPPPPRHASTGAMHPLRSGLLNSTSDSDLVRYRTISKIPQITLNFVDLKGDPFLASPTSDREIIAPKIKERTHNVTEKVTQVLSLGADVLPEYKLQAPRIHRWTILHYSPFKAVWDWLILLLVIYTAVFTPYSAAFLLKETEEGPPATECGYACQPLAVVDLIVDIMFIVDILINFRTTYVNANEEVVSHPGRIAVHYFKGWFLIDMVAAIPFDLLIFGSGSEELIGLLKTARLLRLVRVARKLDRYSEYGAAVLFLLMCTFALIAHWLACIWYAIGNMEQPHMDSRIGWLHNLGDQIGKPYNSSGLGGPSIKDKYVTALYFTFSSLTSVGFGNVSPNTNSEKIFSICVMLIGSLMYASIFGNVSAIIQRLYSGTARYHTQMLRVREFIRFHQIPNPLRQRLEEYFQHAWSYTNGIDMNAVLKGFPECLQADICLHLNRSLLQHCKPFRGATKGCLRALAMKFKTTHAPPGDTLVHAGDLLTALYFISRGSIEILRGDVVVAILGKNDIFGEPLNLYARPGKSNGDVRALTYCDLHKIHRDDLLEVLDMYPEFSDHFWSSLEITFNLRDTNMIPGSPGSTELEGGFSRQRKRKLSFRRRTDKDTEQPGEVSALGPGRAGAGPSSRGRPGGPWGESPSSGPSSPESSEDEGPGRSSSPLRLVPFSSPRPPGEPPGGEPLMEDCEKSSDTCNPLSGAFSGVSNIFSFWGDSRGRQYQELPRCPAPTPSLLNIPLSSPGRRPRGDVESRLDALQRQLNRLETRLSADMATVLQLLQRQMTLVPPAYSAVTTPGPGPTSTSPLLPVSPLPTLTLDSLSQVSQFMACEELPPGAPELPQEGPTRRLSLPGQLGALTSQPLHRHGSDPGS
Method in brief: (§1)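 Automated whole-cell patch clamp, holding potential −80 mV. Voltage protocol applied every 20 s. Baseline set with external solution containing 0.1% DMSO and stabilised 3 min. Compound applied until steady state, at least 3 min, then washout. Maximum tested concentration 40 μM, or 3 μM for cisapride as positive control.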

[2] = tested on: Staphylococcus aureus; assay: Antibacterial activity against methicillin-resistant Staphylococcus aureus strains 15 1 to 4 assessed as reduction in bacterial growth incubated for 18 to 20 hrs by CLSI based microdilution method; type: functional; details: time 18-20 hrs
Method in brief: (§2)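 Broth microdilution per CLSI. Compounds dissolved in DMSO (levofloxacin and meropenem in water) as 64 μg/mL stock, then serial twofold dilutions in broth giving 64 to 0.008 μg/mL. […] Clinical isolates tested as several strains per group; racemic GP-1 served as positive control; values given as MIC ranges.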

[3] = target: Voltage-gated inwardly rectifying potassium channel KCNH2 (Homo sapiens, UniProt Q12809); assay: Inhibition of hERG potassium channel assessed as […] at -80 mV holding potential incubated for 120 seconds by whole cell-automated voltage clamp analysis assay; type: toxicity; method in brief: as §1
Voltage-gated inwardly rectifying potassium channel KCNH2, sequence (Q12809 whole entry): as above

[4] = tested on: Escherichia coli; assay: Antibacterial activity against ESBL-producing Escherichia coli ATCC 35218 strains 15 1 to 3 assessed as reduction in bacterial growth incubated for 18 to 20 hrs by CLSI based microdilution method; type: functional; details: time 18-20 hrs
Method in brief: (§3)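 CLSI broth microdilution. Compounds in DMSO (levofloxacin and meropenem in water), serial twofold dilutions in broth, 64 to 0.008 μg/mL. […] Results reported as MIC ranges across strains.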

[5] = tested on: Staphylococcus aureus; assay: Antibacterial activity against methicillin-sensitive Staphylococcus aureus strains 15 1 to 4 assessed as reduction in bacterial growth incubated for 18 to 20 hrs by CLSI based microdilution method; type: functional; details: time 18-20 hrs; method in brief: as §2
[6] = tested on: Escherichia coli; assay: Antibacterial activity against Escherichia coli ATCC 35218 strains 15 1 to 3 assessed as reduction in bacterial growth incubated for 18 to 20 hrs by CLSI based microdilution method; type: functional; details: time 18-20 hrs; method in brief: as §3
[7] = tested on: Pseudomonas aeruginosa; assay: Antibacterial activity against multidrug resistant Pseudomonas aeruginosa strains 15 1 to 3 assessed as reduction in bacterial growth incubated for 18 to 20 hrs by CLSI based microdilution method; type: functional; details: time 18-20 hrs; method in brief: as §2
[8] = tested on: Staphylococcus epidermidis; assay: Antibacterial activity against methicillin-sensitive Staphylococcus epidermidis strains 15 1 to 4 assessed as reduction in bacterial growth incubated for 18 to 20 hrs by CLSI based microdilution method; type: functional; details: time 18-20 hrs; method in brief: as §2
[9] = Metabolic stability in rat liver microsome assessed as metabolic bioavailability at 0.1 uM in presence of NADPH incubated upto 60 mins by LC-MS/MS analysis; type: ADME; details: liver microsomes
Method in brief: (§4)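 Compound at 0.1 μM final, in 0.01% DMSO with 0.005% BSA. Incubated with rat or human liver microsomes at 0.33 mg/mL in 0.1 M Tris-HCl, pH 7.4, with 5 mM MgCl₂ and 1 mM NADPH, at 37 °C. Samples at 0, 7, 17, 30 and 60 min quenched with cold methanol and analysed by LC-MS/MS. Half-life, Cl_int and MF% derived as previously described.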

[10] = Metabolic stability in rat liver microsome assessed as elimination half life at 0.1 uM in presence of NADPH incubated upto 60 mins by LC-MS/MS analysis; type: ADME; details: liver microsomes, read-out: beta t1/2; method in brief: as §4
[11] = Metabolic stability in human liver microsome assessed as intrinsic clearance at 0.1 uM in presence of NADPH incubated upto 60 mins by LC-MS/MS analysis; type: ADME; details: microsomes, 1 h; method in brief: as §4
[12] = Metabolic stability in human liver microsome assessed as elimination half life at 0.1 uM in presence of NADPH incubated upto 60 mins by LC-MS/MS analysis; type: ADME; details: liver microsomes, read-out: beta t1/2; method in brief: as §4
[13] = Metabolic stability in human liver microsome assessed as metabolic bioavailability at 0.1 uM in presence of NADPH incubated upto 60 mins by LC-MS/MS analysis; type: ADME; details: liver microsomes; method in brief: as §4
[14] = Metabolic stability in rat liver microsome assessed as intrinsic clearance at 0.1 uM in presence of NADPH incubated upto 60 mins by LC-MS/MS analysis; type: ADME; details: microsomes, 1 h; method in brief: as §4

Row | SMILES | inhibition at 2 min, 40 µM [1] [%] | MIC [2] [µg/mL] | IC50 [3] [µM] | MIC [4] [µg/mL] | MIC [5] [µg/mL] | MIC [6] [µg/mL] | MIC [7] [µg/mL] | MIC [8] [µg/mL] | Fh at 1 h, 0.1 µM [9] [%] | half-life at 0.1 µM [10] [h] | CLH [11] [mL/min/g] | half-life at 0.1 µM [12] [h] | Fh at 1 h, 0.1 µM [13] [%] | CLH [14] [mL/min/g]
1 | CNc1cc(F)cc2c1[nH]c1nc(Oc3cnc(C)nc3)nc(N3CC/C(=C(\F)CN)C3)c12 | 41.6 | 0.008 (≈ 0.0177 µM) | > 40 | 0.015 (≈ 0.0332 µM) | < 0.008 | < 0.06 | 2 (≈ 4.42 µM) | < 0.008 | – | – | – | – | – | –
2 | CCC(CN)=C1CN(c2nc(Sc3cnc(C)nc3)nc3[nH]c4c(NC)cc(F)cc4c23)C1 | – | < 0.008 | – | 1 (≈ 2.15 µM) | 0.008 (≈ 0.0172 µM) | 0.5 (≈ 1.08 µM) | > 16 | < 0.008 | – | – | – | – | – | –
3 | CNc1cc(F)cc2c1[nH]c1nc(Oc3cnc(C)nc3)nc(N3CC/C(=C(/F)CN)C3)c12 | – | 0.008 (≈ 0.0177 µM) | – | 0.125 (≈ 0.276 µM) | < 0.008 | 0.06 (≈ 0.133 µM) | 2 (≈ 4.42 µM) | < 0.008 | – | – | – | – | – | –
4 | CCC(CO)=C1CN(c2nc(C(=O)Nc3cnc(C)nc3)nc3[nH]c4c(NC)cc(F)cc4c23)C1 | – | – | – | > 64 | – | > 64 | – | – | – | – | – | – | – | –
5 | CNc1cc(F)cc2c1[nH]c1nc(Oc3cnc(C)nc3)nc(N3CC(=C(Br)CN)C3)c12 | – | – | – | 0.06 (≈ 0.12 µM) | < 0.008 | 0.015 (≈ 0.03 µM) | 2 (≈ 4.01 µM) | < 0.008 | – | – | – | – | – | –
6 | CNc1cc(F)cc2c1[nH]c1nc(Oc3cnc(C)nc3)nc(N3CC(=C(C)CN)C3)c12 | 4.8 | – | > 40 | 2 (≈ 4.6 µM) | < 0.008 | 0.06 (≈ 0.138 µM) | > 4 | < 0.008 | – | – | – | – | – | –
7 | CCC(CO)=C1CN(c2nc(Oc3cnc(C)nc3)nc3[nH]c4c(NC)cc(F)cc4c23)C1 | – | – | – | 0.25 (≈ 0.556 µM) | < 0.008 | 0.25 (≈ 0.556 µM) | ≥ 64 | < 0.008 | 14.8 | 0.76 | 51.4 | 1.27 | 27.6 | 256.1
8 | CNc1cc(F)cc2c1[nH]c1nc(Oc3cnc(C)nc3)nc(N3CC(=CC(C)O)C3)c12 (stereo not given) | – | – | – | 0.5 (≈ 1.15 µM) | < 0.008 | 0.125 (≈ 0.287 µM) | > 16 | < 0.008 | – | – | – | – | – | –
9 | CCC(CN)=C1CN(c2nc(S(C)(=O)=O)nc3[nH]c4c(NC)cc(F)cc4c23)C1 | – | – | – | > 16 | > 16 | > 16 | > 16 | > 16 | – | – | – | – | – | –
10 | CCC(CN)=C1CN(c2nc(NS(C)(=O)=O)nc3[nH]c4c(NC)cc(F)cc4c23)C1 | – | – | – | > 16 | > 16 | > 16 | > 16 | > 16 | – | – | – | – | – | –
11 | CCC(CN)=C1CN(c2nc(Oc3cnc(C(C)(C)O)nc3)nc3[nH]c4c(NC)cc(F)cc4c23)C1 | – | – | – | 1 (≈ 2.03 µM) | < 0.008 | 0.5 (≈ 1.02 µM) | > 16 | < 0.008 | – | – | – | – | – | –
